In experiment [1] the target is T1, Cathepsin B (Homo sapiens, UniProt P07858). Put plainly: Inhibition of cathepsin B (unknown origin) using Cbz-Phe-Arg-AMC as substrate preincubated for 5 mins followed by substrate addition and measured after 10 mins by fluorometric assay. The gist of the method: (§1)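 Cathepsin B solution (0.2 ng/µL) or cathepsin L solution (0.02 ng/µL) preincubated with compound at 40 °C for 5 min. Equal volume of pre-warmed Cbz-Phe-Arg-AMC solution added (40 µM for B, 80 µM for L). AMC fluorescence (ex 380/em 460 nm) read continuously for 10 min. Triplicates, two independent experiments, mean ± SEM.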

Experiment [2] has as its target T2, Procathepsin L (Homo sapiens, UniProt P07711). Put plainly: Inhibition of cathepsin L (unknown origin) using Cbz-Phe-Arg-AMC as substrate preincubated for 5 mins followed by substrate addition and measured after 10 mins by fluorometric assay. In outline:
as §1
Target sequence in this assay (P07711 whole entry): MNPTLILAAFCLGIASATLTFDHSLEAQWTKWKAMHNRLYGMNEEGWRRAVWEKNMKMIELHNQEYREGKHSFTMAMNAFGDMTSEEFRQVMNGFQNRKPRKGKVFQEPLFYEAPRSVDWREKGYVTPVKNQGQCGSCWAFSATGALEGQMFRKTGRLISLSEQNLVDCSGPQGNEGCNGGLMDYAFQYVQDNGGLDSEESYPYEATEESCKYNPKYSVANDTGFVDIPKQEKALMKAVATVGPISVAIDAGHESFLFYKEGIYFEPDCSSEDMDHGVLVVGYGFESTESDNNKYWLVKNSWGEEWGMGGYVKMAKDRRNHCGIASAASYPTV

In experiment [3] the target is T1, Cathepsin B. As to conditions: dose 6.25 nM, time 15.0 min.
The target in experiment [4] is T2, Procathepsin L. As to conditions: dose 6.25 nM, time 15.0 min.
Target sequence in this assay (P07711 114-333 limits assumed): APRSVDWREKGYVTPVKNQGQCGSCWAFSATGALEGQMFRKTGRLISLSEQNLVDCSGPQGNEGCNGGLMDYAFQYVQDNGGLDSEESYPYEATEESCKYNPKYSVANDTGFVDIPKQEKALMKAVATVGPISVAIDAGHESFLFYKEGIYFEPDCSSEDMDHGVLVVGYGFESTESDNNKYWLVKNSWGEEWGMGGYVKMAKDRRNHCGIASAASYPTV

Structures are written as SMILES. Active and inactive are the calls of the source. No cut-off for these calls is given here.

What is called IC50 is the concentration that gives 50% inhibition. Low values mean greater potency in that assay, high ones weaker potency in that assay.

With `CC(C)C[C@H](NC(=O)[C@H]1O[C@@H]1C(=O)O)C(=O)NCCCCN=C(N)N` [E-64], the IC50 was determined as 4.6 nM on Cathepsin B [1] and 2.3 nM on Procathepsin L [2]. The inhibition entry at Cathepsin B [3] and at Procathepsin L [4] was “Active” each time.

These data come from ChEMBL document CHEMBL5107962, “Covalent sortase A inhibitor ML346 prevents Staphylococcus aureus infection of Galleria mellonella” (RSC Med Chem, 2022).
